The array DNA melting data of Ke et al. (doi:10.1101/2024.01.08.574731)

Experiments:
[1] = folding enthalpy; higher = less favourable; fluorescence melt of hairpins on a sequencing array, two-state fit; settings: sodium 0.088 M
Procedure, shortened: (§1)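 Bootstrapped two-state fits yielded melting temperature and folding enthalpy for library hairpins. Cy3 fluorescence, with annealed Cy3 and quencher oligos, was imaged on a sequenced MiSeq flow cell in 50 mM Na-HEPES pH 8.0, 25 mM NaCl in 2.5 °C steps up to 60 °C, and normalised to pre-quench Cy3 and to control constructs. Four replicates were combined by inverse variance, and fitted temperatures were raised by 9.35 °C to match UV melts.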

[2] = melting temperature; fluorescence melt of hairpins on a sequencing array, two-state fit, raised by 9.35 °C to match UV melts; settings: sodium 0.088 M
Procedure, shortened: as §1

| Sequence | folding enthalpy [1] [kcal/mol] | Tm [2] [°C] |
| --- | --- | --- |
| GTGTACCGAAAGGTCCAC (((.(((....))).))) | -31 | 48.1 |
| GTGTACGAAAGTAAACAC ((((((....)))..))) | -25.1 | 42.6 |
| GTGTACGAAAGTAGCAC ((((((....))).))) | -23.6 | 42.9 |
| GTGTACGAAAGTAGTCAC ((((((....)))..))) | -12.2 | 30.9 |
| GTGTACGGAAACGTGCAC (((.(((....))).))) | -28.3 | 55.3 |
| GTGTAGCGAAAGCTCCAC (((.(((....))).))) | -31.7 | 48 |
| GTGTAGCGAAAGCTTCAC (((.(((....))).))) | -32 | 51.8 |
| GTGTAGGCGAAAGCCCAC (((..(((....)))))) | -17.4 | 44.5 |
| GTGTAGGGAAACCTATGC (..((((....))))..) | -12.2 | 30.9 |
| GTGTAGGGAAACCTGCAC (((.(((....))).))) | -29.7 | 50.3 |
| GTGTATGGAAACACACAC ((((.((....)).)))) | -26.1 | 38.1 |
| GTGTATGGAAACATACAC (((((((....))))))) | -42 | 57.2 |
| GTGTCAGGAAACTGGCAC (((.(((....))).))) | -39.4 | 54.4 |
| GTGTCATCGAAAGATCAC (((..(((....)))))) | -17.1 | 32.4 |
| GTGTCCGAAAGGAGTCAC ((((((....)))..))) | -19.1 | 35 |
| GTGTCCGAAAGGATGCAC ((((((....)))..))) | -15.8 | 42.9 |
| GTGTCCGAAAGGATTCAC ((((((....)))..))) | -16.3 | 35.3 |
| GTGTCCGGAAACGGATAC ((.((((....)))).)) | -38.6 | 53.3 |
| GTGTCGCCGAAAGGCCAC (((..(((....)))))) | -15 | 44.4 |
| GTGTCGCGAAAGCGTCAC (((.(((....))).))) | -31.9 | 63 |
| GTGTCTGGAAACGGACAC (((((.(....).))))) | -41.3 | 54 |
| GTGTGAACGAAAGTTCAC (((..(((....)))))) | -12.9 | 65.6 |
| GTGTGAGGAAACTTACGC (.((.((....)).)).) | -17.7 | 33.7 |

| Sequence | folding enthalpy [1] [kcal/mol] | Tm [2] [°C] |
| --- | --- | --- |
| GTGTGAGGAAACTTGCAC (((..((....))..))) | -28 | 35.1 |
| GTGTGCGAAAGCACGCAC ((((((....)))..))) | -9.49 | 61.1 |
| GTGTGCGAAAGCATTCAC ((((((....)))..))) | -15.8 | 38.3 |
| GTGTGCGGAAACACACAC (((((.(....).))))) | -36.2 | 51.8 |
| GTGTGCGGAAACGCGCAC (((.(((....))).))) | -27.7 | 67.7 |
| GTGTGGGGAAACCTACGC (.((.((....)).)).) | -24.1 | 39.2 |
| GTGTGTCGAAAGACTCAC (((.(((....))).))) | -40.9 | 53.2 |
| GTGTGTGGAAACGTACAC ((((..(....)..)))) | -23.5 | 42 |
| GTGTTACGAAAGTACCAC (((.(((....))).))) | -29.4 | 43.2 |
| GTGTTAGAAATAACAC ((((((....)))))) | -28.6 | 47.1 |
| GTGTTAGGAAACTAGCAC (((.(((....))).))) | -31.2 | 42.9 |
| GTGTTCGAAAGAACCCAC ((((((....)))..))) | -11.7 | 33.1 |
| GTGTTCGAAAGAATGCAC ((((((....)))..))) | -19.1 | 33.5 |
| GTGTTCGAAAGAATTCAC ((((((....)))..))) | -10.3 | 28.8 |
| GTGTTCGGAAACGAACGC (.(((((....))))).) | -30.3 | 59.6 |
| GTGTTCGGAAACGGATAC ((.(.((....)).).)) | -25.8 | 33.6 |
| GTGTTCTCGAAAGAGCAC (((..(((....)))))) | -24.7 | 41.8 |
| GTGTTGCGAAAGCACAC (((.(((....)))))) | -33.8 | 56.3 |
| GTGTTGCGAAAGCACCAC (((.(((....))).))) | -30.7 | 51.2 |
| GTGTTGGGAAACCAATAC ((.((((....)))).)) | -41.5 | 45.7 |
| GTGTTGGGAAACCAGTAC ((..(((....)))..)) | -11 | 25 |
| GTGTTGGGAAACCGACAC ((((.((....)).)))) | -45.5 | 53.6 |
| GTGTTTCGAAAGAACCAC (((.(((....))).))) | -30.7 | 43 |

| Sequence | folding enthalpy [1] [kcal/mol] | Tm [2] [°C] |
| --- | --- | --- |
| GTGTTTGGAAACAAACGC (.(((((....))))).) | -32.3 | 51 |
| GTTAAACGAAAGTTAAC (((.(((....)))))) | -17.2 | 34.6 |
| GTTAAACGAAAGTTCAAC (((.(((....))).))) | -22.6 | 30.3 |
| GTTAAAGGAAACTTTAGC (.(((((....))))).) | -20.6 | 27.6 |
| GTTAACGAAAGTTACAAC ((((((....)))..))) | -12.3 | 25.6 |
| GTTAACGAAAGTTTAAC ((((((....))).))) | -17 | 34.6 |
| GTTAACGGAAACGTCAAC (((.(((....))).))) | -15.2 | 34.2 |
| GTTAAGCGAAAGCTGAAC (((.(((....))).))) | -23.2 | 48.2 |
| GTTAAGGGAAACCTTAAC (((((((....))))))) | -39.2 | 50.5 |
| GTTAAGGGAAACCTTGAC ((.((((....)))).)) | -29.3 | 37.4 |
| GTTAAGTCGAAAGACAAC (((..(((....)))))) | -13.4 | 27.8 |
| GTTACCGAAAGGTAAAAC ((((((....)))..))) | -13.2 | 34.7 |
| GTTACCGAAAGGTGAAAC ((((((....)))..))) | -9.44 | 27.5 |
| GTTACCGAAAGGTTAAC ((((((....))).))) | -15.4 | 41.9 |
| GTTACCGGAAACGGTGAC ((.((((....)))).)) | -30.4 | 51.2 |
| GTTACGACGAAAGTCAAC (((..(((....)))))) | -12.3 | 25.5 |
| GTTACGCGAAAGCGAAAC (((.(((....))).))) | -23.5 | 51.1 |
| GTTACTGGAAACGGTAAC (((((.(....).))))) | -32.2 | 43.9 |
| GTTAGACCGAAAGGTAAC (((..(((....)))))) | -11.2 | 30.2 |
| GTTAGAGGAAACTCTAAC (((((((....))))))) | -39.7 | 51.6 |
| GTTAGAGGAAACTCTGAC ((.((((....)))).)) | -31.4 | 37.1 |
| GTTAGAGGAAACTTTAAC ((((.((....)).)))) | -15.5 | 27.5 |
| GTTAGCACGAAAGTGAAC (((..(((....)))))) | -11.6 | 27 |

| Sequence | folding enthalpy [1] [kcal/mol] | Tm [2] [°C] |
| --- | --- | --- |
| GTTAGCGAAAGCTCTAAC ((((((....)))..))) | -8.83 | 25.6 |
| GTTAGCGAAAGCTGAAC ((((((....))).))) | -13.2 | 38.4 |
| GTTAGCGAAAGCTTAAC ((((((....))).))) | -13.9 | 42.8 |
| GTTAGGCCGAAAGGCAAC (((..(((....)))))) | -9.31 | 32.1 |
| GTTAGGGAAACCTAAC ((((((....)))))) | -30.8 | 48.4 |
| GTTAGGGGAAACCCTGAC ((.((((....)))).)) | -28.4 | 45.6 |
| GTTAGGGGAAACCTTAAC ((((.((....)).)))) | -22.3 | 33.4 |
| GTTAGTGAAAACTAAC ((((((....)))))) | -33.4 | 49.3 |
| GTTAGTGGAAACACTAGC (.(((((....))))).) | -21.1 | 40 |
| GTTAGTGGAAACACTGAC ((.((((....)))).)) | -24.2 | 44.7 |
| GTTATACGAAAGTACAAC (((.(((....))).))) | -17.4 | 33.2 |
| GTTATCACGAAAGTGAAC (((..(((....)))))) | -10.2 | 28.5 |
| GTTATCGGAAACGATGAC ((.((((....)))).)) | -25.2 | 47.1 |
| GTTATGGGAAACCACAAC (((.(((....))).))) | -14.9 | 29.2 |
| GTTATGGGAAACCGTAAC ((((.((....)).)))) | -33.2 | 44.2 |
| GTTCAAGGAAACTTGGAC ((.((((....)))).)) | -20.7 | 43.7 |
| GTTCACACGAAAGTGAAC (((..(((....)))))) | -23.8 | 49.2 |
| GTTCACGAAAGTGTCAAC ((((((....)))..))) | -10.7 | 28.6 |
| GTTCACGGAAACGTGAGC (.(((((....))))).) | -22.2 | 52.1 |
| GTTCAGGGAAACCTGAAC (((((((....))))))) | -43.2 | 60.4 |
| GTTCATGGAAACATGGAC ((.((((....)))).)) | -27.7 | 46.3 |
| GTTCCACGAAAGTGAAC (((.(((....)))))) | -17.7 | 41.8 |
